Active and inactive are the calls of the source. The calls are words filed in the database; no cut-off is given here.
Target: T1, Histamine H4 receptor (Homo sapiens, UniProt Q9H3N8)
Experiment: Agonist activity at human histamine H4 receptor expressed in Sf9 cells coexpressing RGS19 protein by steady-state GTPase assay
Type: functional
Summary of the method: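 Sf9 membranes (10-20 μg protein/tube), washed and resuspended in 10 mM Tris-HCl pH 7.4. H2R as hH2R-GsαS fusion; H3R coexpressed with Giα2, Gβ1γ2, RGS4; H4R as hH4R-RGS19 fusion with Giα2, Gβ1γ2. Buffer: 50 mM Tris/HCl pH 7.4, MgCl2 (H2R 1.0 mM; H3R/H4R 5.0 mM), 100 μM EDTA, 100 μM ATP, 100 nM GTP, 100 μM AppNHp, creatine phosphate/kinase, 0.2% BSA; H4R plus 100 mM NaCl.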

T1 sequence (Q9H3N8 whole entry): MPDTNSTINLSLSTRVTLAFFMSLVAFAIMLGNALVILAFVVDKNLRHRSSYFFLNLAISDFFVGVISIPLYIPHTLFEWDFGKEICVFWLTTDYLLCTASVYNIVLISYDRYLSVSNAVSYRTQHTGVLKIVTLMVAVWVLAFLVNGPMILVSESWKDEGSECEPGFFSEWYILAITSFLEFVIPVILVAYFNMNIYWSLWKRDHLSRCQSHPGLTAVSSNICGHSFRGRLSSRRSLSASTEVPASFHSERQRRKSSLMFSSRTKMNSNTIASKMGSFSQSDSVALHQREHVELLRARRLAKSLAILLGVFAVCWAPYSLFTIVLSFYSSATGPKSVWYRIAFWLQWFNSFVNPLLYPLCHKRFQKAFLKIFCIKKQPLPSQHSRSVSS

Going from `N#C/N=C(/NCCCCc1c[nH]cn1)NCCCc1ccccn1` to `N#C/N=C(/NCCCCc1c[nH]cn1)NCCCc1cccnc1`, the EC50 rises from 575 nM to 1200 nM (2.1-fold). The first is the more potent here.

First: N#CNC(=NCCCCc1cnc[nH]1)NCCCc1ccncc1
Second: Cc1[nH]cnc1CSCCN/C(=N/C#N)NCCC(c1ccccc1)c1ccccc1
The EC50 of the first is lower: 2570 nM for the first, > 10000 nM for the second. The first is the more potent here.

Target: Histamine H3 receptor (Homo sapiens, UniProt Q9Y5N1)
Sequence (Q9Y5N1 whole entry): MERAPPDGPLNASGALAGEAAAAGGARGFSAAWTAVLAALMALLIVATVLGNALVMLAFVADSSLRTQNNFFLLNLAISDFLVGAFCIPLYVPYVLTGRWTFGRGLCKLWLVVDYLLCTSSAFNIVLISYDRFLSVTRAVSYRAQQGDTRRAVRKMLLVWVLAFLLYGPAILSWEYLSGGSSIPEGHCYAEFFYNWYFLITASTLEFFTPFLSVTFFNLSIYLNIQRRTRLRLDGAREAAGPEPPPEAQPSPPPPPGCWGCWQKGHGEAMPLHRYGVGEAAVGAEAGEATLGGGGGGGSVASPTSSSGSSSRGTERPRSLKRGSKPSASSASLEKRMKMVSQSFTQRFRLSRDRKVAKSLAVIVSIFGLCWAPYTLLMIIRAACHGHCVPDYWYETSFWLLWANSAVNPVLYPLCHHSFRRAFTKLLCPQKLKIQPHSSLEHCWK
Experiment: Antagonist activity at human histamine H3 receptor expressed in Sf9 cells coexpressing Gialpha-2-Gbeta-1-gamma-2 and RGS4 proteins protein by steady-state GTPase assay
Type: functional
Summary of the method: (§1)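 Antagonist-mode steady-state GTPase assay in Sf9 membranes: H1R coexpressed with RGS4; H2R as GsαS fusion; H3R coexpressed with Giα2/Gβ1γ2/RGS4; H4R as RGS19 fusion with Giα2/Gβ1γ2. […] MgCl2: H1R/H2R 1.0 mM, H3R/H4R 5.0 mM; H4R plus 100 mM NaCl. [γ-32P]GTP hydrolysis measured over 20 min at 25 °C. pKB from nonlinear sigmoidal fits; duplicate runs.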

`CC(C)CN/C(=N\C#N)NCCCCCc1c[nH]cn1` and `CC(C)N/C(=N/C#N)NCCCCCc1c[nH]cn1` are within 0.2 log units of each other in pKb: 6.57 for the first, 6.47 for the second.

First: N#C/N=C(\NCCCCc1ccccc1)NCCCCc1c[nH]cn1
Second: N#C/N=C(/NCCCCCc1c[nH]cn1)NCCCc1ccccc1
The pKb of the first is lower: 5.54 for the first, 6.55 for the second.

Compared with `N#C/N=C(\NCCCCCc1c[nH]cn1)NCCSc1ccccc1`, `N#C/N=C(/NCCCCc1c[nH]cn1)NCCCc1ccccn1` is lower in pKb: 6.74 for the first, 5.89 for the second.

Compared with `N#C/N=C(/NCCCCc1c[nH]cn1)NCCCC1CCCCC1`, `CCN/C(=N/C#N)NCCCCCc1c[nH]cn1` is higher in pKb: 5.82 for the first, 6.92 for the second.

`N#C/N=C(/NCCCCc1c[nH]cn1)NCCCc1ccc(F)cc1` and `N#C/N=C(/NCCCCc1c[nH]cn1)NCCCc1ccncc1` are the same in pKb: 6.11 for the first, 6.11 for the second.

`CN/C(=N\C#N)NCCCCCc1c[nH]cn1` and `N#C/N=C(/NCCCCc1c[nH]cn1)NCCCc1cccnc1` are within 0.2 log units of each other in pKb: 6.38 for the first, 6.19 for the second.

First: N#C/N=C(/NCCCCc1c[nH]cn1)NCCc1c[nH]c2ccccc12
Second: NC(=O)/N=C(/NCCCCc1ccccc1)NCCCc1c[nH]cn1
The pKb of the first is higher: 6.77 for the first, 6.51 for the second.

Target: T2, Histamine H2 receptor (Homo sapiens, UniProt P25021)
T2 sequence (P25021 whole entry): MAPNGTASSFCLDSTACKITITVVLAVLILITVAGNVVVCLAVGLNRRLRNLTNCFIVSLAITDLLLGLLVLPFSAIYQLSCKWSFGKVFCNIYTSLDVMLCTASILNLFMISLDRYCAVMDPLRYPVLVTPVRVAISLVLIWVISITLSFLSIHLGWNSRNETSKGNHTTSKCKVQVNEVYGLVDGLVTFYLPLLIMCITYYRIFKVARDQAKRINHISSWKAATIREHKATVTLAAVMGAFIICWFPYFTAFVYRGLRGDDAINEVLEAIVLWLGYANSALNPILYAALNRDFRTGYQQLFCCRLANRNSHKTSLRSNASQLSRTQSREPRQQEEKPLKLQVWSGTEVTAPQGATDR
Experiment: Antagonist activity at human histamine H2 receptor expressed in Sf9 cells coexpressing GsalphaS protein by steady-state GTPase assay

First: N#C/N=C(\NCCc1c[nH]cn1)NCCc1c[nH]c2ccccc12
Second: Cc1[nH]cnc1CSCCN/C(=N/C#N)NCCC(c1ccccc1)c1ccccc1
The pKb of the first is lower: < 5 for the first, 5.8 for the second.

Target: T1, Histamine H4 receptor
Experiment: Antagonist activity at human histamine H4 receptor expressed in Sf9 cells coexpressing RGS19 protein by steady-state GTPase assay
Type: functional
Summary of the method: as §1

Going from `N#C/N=C(/NCCCC1CCCCC1)NCCc1c[nH]cn1` to `N#C/N=C(/NCCCc1c[nH]cn1)NCCCC1CCCCC1`, the pKb rises from 5.57 to 5.82.

First: N#C/N=C(/NCCCc1c[nH]cn1)NCCC(c1ccccc1)c1ccccc1
Second: N#C/N=C(/NCCCCc1c[nH]cn1)NCCC(c1ccccc1)c1ccccc1
The pKb of the first is lower: < 5 for the first, 5.6 for the second.

Going from `CC(C)CN/C(=N\C#N)NCCCCCc1c[nH]cn1` to `CC(C)N/C(=N/C#N)NCCCCCc1c[nH]cn1`, the pKb falls from 6.51 to 6.25.

Going from `N#C/N=C(\NCCCCc1ccccc1)NCCCCc1c[nH]cn1` to `N#C/N=C(/NCCCCCc1c[nH]cn1)NCCCc1ccccc1`, the pKb rises from 6.34 to 6.96.

First: N#C/N=C(\NCCCCCc1c[nH]cn1)NCCSc1ccccc1
Second: N#C/N=C(\NCCSc1ccccc1)NCCc1c[nH]cn1
The pKb of the first is higher: 6.85 for the first, 5.05 for the second.

`N#C/N=C(/NCCCc1c[nH]cn1)NCCc1ccccc1` and `N#C/N=C(\NCCc1ccccc1)NCCc1c[nH]cn1` are within 0.2 log units of each other in pKb: 5.32 for the first, 5.18 for the second.

`N#C/N=C(/NCCCCc1c[nH]cn1)NCCCC1CCCCC1` and `CCN/C(=N/C#N)NCCCCCc1c[nH]cn1` are within 0.2 log units of each other in pKb: 6.35 for the first, 6.47 for the second.

Compared with `N#C/N=C(/NCCCCc1c[nH]cn1)NCCCc1ccc(F)cc1`, `N#C/N=C(/NCCCCc1c[nH]cn1)NCCc1c[nH]c2ccccc12` is lower in pKb: 6.59 for the first, 5.8 for the second.

First: N#C/N=C(\NCCc1c[nH]cn1)NCCc1c[nH]c2ccccc12
Second: N#C/N=C(/NCCCc1c[nH]cn1)NCCc1c[nH]c2ccccc12
The pKb of the first is lower: < 5 for the first, 5.37 for the second.

`N#C/N=C(/NCCc1c[nH]cn1)NCCC(c1ccccc1)c1ccccc1` and `Cc1[nH]cnc1CSCCN/C(=N\C#N)NCCCc1ccccc1` cannot be ordered by pKb: < 5 for the first, < 5 for the second.

Going from `CN/C(=N\C#N)NCCCCCc1c[nH]cn1` to `NC(=O)/N=C(/NCCCCc1ccccc1)NCCCc1c[nH]cn1`, the pKb falls from 6.54 to 6.33.

Target: T2, Histamine H2 receptor
Experiment: Agonist activity at human histamine H2 receptor expressed in Sf9 cells coexpressing GsalphaS protein at 1 mM by steady-state GTPase assay
Type: functional

For `N#C/N=C(/NCCCc1c[nH]cn1)NCCc1ccccc1`, the Activity was “inactive”.
With `N#C/N=C(\NCCc1ccccc1)NCCc1c[nH]cn1` the Activity was “inactive”.
With `N#C/N=C(/NCCCc1c[nH]cn1)NCCc1c[nH]c2ccccc12` the Activity was “inactive”.

Target: T2, Histamine H2 receptor
Experiment: Antagonist activity at human histamine H2 receptor expressed in Sf9 cells coexpressing GsalphaS protein by steady-state GTPase assay
Type: functional
Summary of the method: as §1

First: N#C/N=C(\N)NCCCCc1c[nH]cn1
Second: CN/C(=N\C#N)NCCCCCc1c[nH]cn1
The pKb of the first is lower: < 5 for the first, 5.66 for the second.

Compared with `N#C/N=C(/NCCCc1c[nH]cn1)NCCC(c1ccccc1)c1ccccc1`, `N#C/N=C(/NCCCCc1c[nH]cn1)NCCC(c1ccccc1)c1ccccc1` is higher in pKb: < 5 for the first, 5 for the second.

Compared with `CC(C)CN/C(=N\C#N)NCCCCCc1c[nH]cn1`, `CC(C)N/C(=N/C#N)NCCCCCc1c[nH]cn1` is higher in pKb: < 5 for the first, 5.57 for the second.

Compared with `N#C/N=C(\NCCCCc1ccccc1)NCCCCc1c[nH]cn1`, `N#C/N=C(/NCCCCCc1c[nH]cn1)NCCCc1ccccc1` is higher in pKb: 5.03 for the first, 5.28 for the second.

First: N#C/N=C(\NCCCCCc1c[nH]cn1)NCCSc1ccccc1
Second: N#C/N=C(\NCCSc1ccccc1)NCCc1c[nH]cn1
The pKb of the first is higher: 5.21 for the first, < 5 for the second.

`N#C/N=C(/NCCCc1c[nH]cn1)NCCc1ccccc1` and `N#C/N=C(/NCCCc1c[nH]cn1)NCCc1c[nH]c2ccccc12` cannot be ordered by pKb: < 5 for the first, < 5 for the second.

`N#C/N=C(/NCCCCc1c[nH]cn1)NCCCC1CCCCC1` and `N#C/N=C(/NCCCc1c[nH]cn1)NCCCC1CCCCC1` cannot be ordered by pKb: < 5 for the first, < 5 for the second.

`CCN/C(=N/C#N)NCCCCCc1c[nH]cn1` and `N#C/N=C(/NCCCCc1c[nH]cn1)NCCCc1ccccn1` are within 0.2 log units of each other in pKb: 5.37 for the first, 5.48 for the second.

`N#C/N=C(/NCCCCc1c[nH]cn1)NCCCc1ccc(F)cc1` and `N#C/N=C(/NCCCCc1c[nH]cn1)NCCCc1ccncc1` are within 0.2 log units of each other in pKb: 5.28 for the first, 5.11 for the second.

`N#C/N=C(/NCCc1c[nH]cn1)NCCC(c1ccccc1)c1ccccc1` and `N#C/N=C(/NCCCCc1c[nH]cn1)NCCc1c[nH]c2ccccc12` cannot be ordered by pKb: < 5 for the first, < 5 for the second.

`Cc1[nH]cnc1CSCCN/C(=N\C#N)NCCCc1ccccc1` and `N#C/N=C(/NCCCCc1c[nH]cn1)NCCCc1cccnc1` are within 0.2 log units of each other in pKb: 5.74 for the first, 5.92 for the second.

From ChEMBL document CHEMBL1154326 (J Med Chem, 2009)
